Results reported in ChEMBL document CHEMBL4118021, “Studies of TAK1-centered polypharmacology with novel covalent TAK1 inhibitors” (Bioorg Med Chem, 2017).
Activity calls are given as the source filed them. No cut-off for these calls is given here.

What was measured:
BaF3 = test: Antiproliferative activity against mouse BA/F3 cells harboring KRAS G12D mutant after 72 hrs by CellTiter-Glo assay; type: functional, cell-based; conditions: BaF3, 72 h
[1] = target: Serine/threonine-protein phosphatase PP1-alpha catalytic subunit (Homo sapiens) (UniProt P62136); test: Binding affinity to PPP1CA in human NCI-H23 cells at 1 uM by mass spectrometry based pull down assay; type: cell-based
[2] = target: LIM domain kinase 1 (Homo sapiens) (UniProt P53667); test: Binding affinity to LIMK1 in human NCI-H23 cells at 1 uM by mass spectrometry based pull down assay; type: cell-based
[3] = target: Inter-alpha-trypsin inhibitor heavy chain H2 (Homo sapiens) (UniProt P19823); test: Binding affinity to ITIH2 in human NCI-H23 cells at 1 uM by mass spectrometry based pull down assay; type: cell-based
[4] = target: ATP synthase F(1) complex subunit alpha, mitochondrial (Homo sapiens) (UniProt P25705); test: Binding affinity to ATP5A1 in human NCI-H358 cells at 1 uM by mass spectrometry based pull down assay; type: cell-based
[5] = target: Probable ATP-dependent RNA helicase DDX6 (Homo sapiens) (UniProt P26196); test: Binding affinity to DDX6 in human NCI-H23 cells at 1 uM by mass spectrometry based pull down assay; type: cell-based
[6] = target: Signal recognition particle receptor subunit beta (Homo sapiens) (UniProt Q9Y5M8); test: Binding affinity to SRPRB in human NCI-H358 cells at 1 uM by mass spectrometry based pull down assay; type: cell-based
[7] = target: T1, 80S Ribosome (Homo sapiens) (UniProt P08865+P42677+P62753+P15880+P23396+P61247+P62701+P22090+P46782+P62081+P62241+P46781+P46783+P62280+P25398+P62277+P62263+P62841+P62244+P62249+P08708+P62269+P39019+P60866+P63220+P62266+P62847+P62851+P62854+P62979+P62857+P62273+P62861+P39023+P36578+P46777+Q02878+P18124+P62424+P62917+P32969+P27635+P62906+P62913+P30050+P26373+P40429+P50914+P61313+P18621+Q07020+Q02543+P84098+P46778+P35268+P62829+P62750+P83731+P61254+P61353+P46776+P46779+P47914+P62888+P62899+P62910+P49207+P42766+P18077+Q9Y3U8+P83881+P61927+P61513+P63173+P62891+P62945+P05388+P05386); test: Binding affinity to RPS2 in human NCI-H358 cells at 1 uM by mass spectrometry based pull down assay; type: cell-based
[8] = target: T2, Serine/threonine-protein kinase Chk1 (Homo sapiens) (UniProt O14757); test: Binding affinity to CHEK1 in human NCI-H358 cells at 1 uM by mass spectrometry based pull down assay; type: cell-based
T2 sequence (whole entry): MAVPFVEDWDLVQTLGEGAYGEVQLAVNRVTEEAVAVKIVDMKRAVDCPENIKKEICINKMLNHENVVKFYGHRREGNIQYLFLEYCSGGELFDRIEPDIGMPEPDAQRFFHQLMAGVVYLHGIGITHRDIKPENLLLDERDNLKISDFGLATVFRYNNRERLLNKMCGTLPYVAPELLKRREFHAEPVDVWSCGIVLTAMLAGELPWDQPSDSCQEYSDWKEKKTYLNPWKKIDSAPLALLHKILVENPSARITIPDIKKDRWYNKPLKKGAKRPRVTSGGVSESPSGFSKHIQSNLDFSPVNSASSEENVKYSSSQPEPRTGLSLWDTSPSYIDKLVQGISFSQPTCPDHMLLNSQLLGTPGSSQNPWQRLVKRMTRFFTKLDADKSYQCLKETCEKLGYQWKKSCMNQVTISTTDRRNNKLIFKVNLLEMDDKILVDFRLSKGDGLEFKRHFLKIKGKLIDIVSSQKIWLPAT

[9] = target: Mitogen-activated protein kinase 1 (Homo sapiens) (UniProt P28482); test: Binding affinity to MAPK1 in human NCI-H358 cells at 1 uM by mass spectrometry based pull down assay; type: cell-based
Plastin-2 (Homo sapiens) = Plastin-2 (Homo sapiens) (UniProt P13796); test: Binding affinity to LCP1 in human NCI-H358 cells at 1 uM by mass spectrometry based pull down assay; type: cell-based
[10] = target: Prefoldin subunit 2 (Homo sapiens) (UniProt Q9UHV9); test: Binding affinity to PFDN2 in human NCI-H23 cells at 1 uM by mass spectrometry based pull down assay; type: cell-based
[11] = target: Protein disulfide-isomerase A3 (Homo sapiens) (UniProt P30101); test: Binding affinity to PDIA3 in human NCI-H358 cells at 1 uM by mass spectrometry based pull down assay; type: cell-based
[12] = target: T3, Dual specificity mitogen-activated protein kinase kinase 3 (Homo sapiens) (UniProt P46734); test: Binding affinity to MAP2K3 in human NCI-H358 cells at 1 uM by mass spectrometry based pull down assay; type: cell-based
T3 sequence (whole entry): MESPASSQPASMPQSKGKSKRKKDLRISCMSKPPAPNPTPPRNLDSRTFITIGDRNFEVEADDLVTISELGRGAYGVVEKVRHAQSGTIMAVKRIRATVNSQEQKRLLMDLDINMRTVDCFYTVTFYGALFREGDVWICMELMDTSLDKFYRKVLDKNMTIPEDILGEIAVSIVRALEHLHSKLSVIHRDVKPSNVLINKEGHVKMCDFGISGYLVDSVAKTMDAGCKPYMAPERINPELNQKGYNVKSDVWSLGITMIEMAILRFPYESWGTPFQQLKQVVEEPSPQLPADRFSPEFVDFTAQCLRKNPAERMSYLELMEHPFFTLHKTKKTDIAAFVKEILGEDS

[13] = target: Phosphoinositide 3-kinase regulatory subunit 4 (Homo sapiens) (UniProt Q99570); test: Binding affinity to PIK3R4 in human NCI-H23 cells at 1 uM by mass spectrometry based pull down assay; type: cell-based
[14] = target: THO complex subunit 4 (Homo sapiens) (UniProt Q86V81); test: Binding affinity to ALYREF in human NCI-H23 cells at 1 uM by mass spectrometry based pull down assay; type: cell-based
[15] = target: F-actin-capping protein subunit beta (Homo sapiens) (UniProt P47756); test: Binding affinity to CAPZB in human NCI-H358 cells at 1 uM by mass spectrometry based pull down assay; type: cell-based
[16] = target: Aldehyde dehydrogenase family 16 member A1 (Homo sapiens) (UniProt Q8IZ83); test: Binding affinity to ALDH16A1 in human NCI-H358 cells at 1 uM by mass spectrometry based pull down assay; type: cell-based
In short: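 NCI-H23 or NCI-H358 cells were grown and lysed. Lysates were incubated overnight at 4 °C with 1 μM biotinylated covalent probe or DMSO, then pulled down on streptavidin beads. Proteins were run on polyacrylamide gels and stained with Coomassie. Bands were excised, digested and identified by mass spectrometry.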

[17] = target: T1, 80S Ribosome (Homo sapiens); test: Binding affinity to RPL24 in human NCI-H23 cells at 1 uM by mass spectrometry based pull down assay; type: cell-based

Inter-alpha-trypsin inhibitor heavy chain H2 (Homo sapiens), sequence (P19823 whole entry): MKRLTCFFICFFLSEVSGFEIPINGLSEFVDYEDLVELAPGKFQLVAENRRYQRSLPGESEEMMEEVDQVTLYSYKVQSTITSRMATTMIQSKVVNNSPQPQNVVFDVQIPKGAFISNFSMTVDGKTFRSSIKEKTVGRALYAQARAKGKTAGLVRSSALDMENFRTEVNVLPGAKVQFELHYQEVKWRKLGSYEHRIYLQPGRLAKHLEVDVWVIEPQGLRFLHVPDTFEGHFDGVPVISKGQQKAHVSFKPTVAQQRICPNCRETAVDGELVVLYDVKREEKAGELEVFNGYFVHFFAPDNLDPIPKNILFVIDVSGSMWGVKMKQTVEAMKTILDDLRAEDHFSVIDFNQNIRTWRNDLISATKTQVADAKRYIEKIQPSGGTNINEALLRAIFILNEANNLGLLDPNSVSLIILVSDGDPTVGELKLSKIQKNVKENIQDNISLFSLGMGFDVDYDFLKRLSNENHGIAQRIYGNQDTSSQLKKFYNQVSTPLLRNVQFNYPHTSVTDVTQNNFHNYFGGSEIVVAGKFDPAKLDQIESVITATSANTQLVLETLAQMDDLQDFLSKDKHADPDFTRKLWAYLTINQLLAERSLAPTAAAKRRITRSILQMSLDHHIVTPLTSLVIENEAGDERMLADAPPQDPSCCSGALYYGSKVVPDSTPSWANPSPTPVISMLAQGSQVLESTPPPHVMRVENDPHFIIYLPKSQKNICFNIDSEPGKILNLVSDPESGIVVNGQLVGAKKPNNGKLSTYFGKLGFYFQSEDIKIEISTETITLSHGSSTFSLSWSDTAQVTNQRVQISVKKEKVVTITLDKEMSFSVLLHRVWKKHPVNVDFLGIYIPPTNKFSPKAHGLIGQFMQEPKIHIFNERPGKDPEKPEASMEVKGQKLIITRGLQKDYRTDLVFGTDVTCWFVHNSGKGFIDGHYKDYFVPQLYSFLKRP
Phosphoinositide 3-kinase regulatory subunit 4 (Homo sapiens), sequence (Q99570 whole entry): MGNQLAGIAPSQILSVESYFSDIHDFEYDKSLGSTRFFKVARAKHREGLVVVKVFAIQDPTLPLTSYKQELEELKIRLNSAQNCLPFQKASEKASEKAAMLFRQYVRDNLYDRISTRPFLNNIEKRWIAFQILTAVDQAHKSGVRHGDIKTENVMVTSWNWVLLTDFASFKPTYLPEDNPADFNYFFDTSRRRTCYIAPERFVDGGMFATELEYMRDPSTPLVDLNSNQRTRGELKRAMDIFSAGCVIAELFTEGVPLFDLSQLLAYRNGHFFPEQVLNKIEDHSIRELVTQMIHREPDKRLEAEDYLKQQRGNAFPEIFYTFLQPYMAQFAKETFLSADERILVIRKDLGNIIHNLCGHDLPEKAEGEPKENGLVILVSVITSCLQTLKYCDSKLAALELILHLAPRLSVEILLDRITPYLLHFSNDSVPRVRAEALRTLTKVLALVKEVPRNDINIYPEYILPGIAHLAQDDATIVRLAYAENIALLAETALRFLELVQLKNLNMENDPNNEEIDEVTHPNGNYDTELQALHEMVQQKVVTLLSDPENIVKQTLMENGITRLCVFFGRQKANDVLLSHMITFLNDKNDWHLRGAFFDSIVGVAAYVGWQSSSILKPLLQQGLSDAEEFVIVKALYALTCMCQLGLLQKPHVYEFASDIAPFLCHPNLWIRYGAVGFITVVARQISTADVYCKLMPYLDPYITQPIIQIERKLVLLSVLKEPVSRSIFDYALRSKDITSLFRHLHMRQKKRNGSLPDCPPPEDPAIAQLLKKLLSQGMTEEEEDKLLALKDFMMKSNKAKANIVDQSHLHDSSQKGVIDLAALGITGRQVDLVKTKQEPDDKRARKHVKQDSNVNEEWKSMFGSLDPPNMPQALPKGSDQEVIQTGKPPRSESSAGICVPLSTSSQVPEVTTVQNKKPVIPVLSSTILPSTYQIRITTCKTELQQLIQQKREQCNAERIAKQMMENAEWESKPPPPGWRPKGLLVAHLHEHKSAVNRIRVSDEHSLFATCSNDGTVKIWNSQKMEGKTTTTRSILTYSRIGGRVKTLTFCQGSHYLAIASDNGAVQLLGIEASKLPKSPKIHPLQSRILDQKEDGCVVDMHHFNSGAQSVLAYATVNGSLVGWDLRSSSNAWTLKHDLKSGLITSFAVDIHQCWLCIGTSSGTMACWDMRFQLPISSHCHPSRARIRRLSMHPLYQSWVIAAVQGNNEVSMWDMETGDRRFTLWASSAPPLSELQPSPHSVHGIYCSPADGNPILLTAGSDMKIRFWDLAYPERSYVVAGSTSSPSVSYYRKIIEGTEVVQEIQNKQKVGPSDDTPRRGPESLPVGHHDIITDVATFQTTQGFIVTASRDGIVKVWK
Plastin-2 (Homo sapiens), sequence (P13796 whole entry): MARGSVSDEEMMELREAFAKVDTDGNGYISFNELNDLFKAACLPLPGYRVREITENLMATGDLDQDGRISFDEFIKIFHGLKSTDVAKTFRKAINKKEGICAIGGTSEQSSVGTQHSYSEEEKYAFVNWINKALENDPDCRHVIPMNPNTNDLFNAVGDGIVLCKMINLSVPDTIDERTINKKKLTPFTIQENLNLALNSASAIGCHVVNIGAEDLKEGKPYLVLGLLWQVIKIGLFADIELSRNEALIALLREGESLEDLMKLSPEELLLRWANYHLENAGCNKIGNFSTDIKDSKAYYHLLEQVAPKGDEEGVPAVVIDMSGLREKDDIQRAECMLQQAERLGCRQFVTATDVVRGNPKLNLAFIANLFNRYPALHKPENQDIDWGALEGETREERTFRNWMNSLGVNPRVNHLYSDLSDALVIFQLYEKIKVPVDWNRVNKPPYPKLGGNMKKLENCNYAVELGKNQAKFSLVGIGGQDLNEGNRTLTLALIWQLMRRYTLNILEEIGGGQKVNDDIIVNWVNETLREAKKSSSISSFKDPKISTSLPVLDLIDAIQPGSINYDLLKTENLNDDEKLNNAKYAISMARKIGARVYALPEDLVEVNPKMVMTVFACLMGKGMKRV
Serine/threonine-protein phosphatase PP1-alpha catalytic subunit (Homo sapiens), sequence (P62136 whole entry, the tested form may be a part): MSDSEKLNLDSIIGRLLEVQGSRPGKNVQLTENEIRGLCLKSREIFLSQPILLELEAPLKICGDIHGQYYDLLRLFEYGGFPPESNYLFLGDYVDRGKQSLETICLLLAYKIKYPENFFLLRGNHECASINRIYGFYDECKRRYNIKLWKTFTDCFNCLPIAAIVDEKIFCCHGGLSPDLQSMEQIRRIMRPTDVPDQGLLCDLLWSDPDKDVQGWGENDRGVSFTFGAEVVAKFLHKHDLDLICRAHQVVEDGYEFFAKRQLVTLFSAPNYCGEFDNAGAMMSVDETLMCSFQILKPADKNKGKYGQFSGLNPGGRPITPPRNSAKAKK
Probable ATP-dependent RNA helicase DDX6 (Homo sapiens), sequence (P26196 whole entry): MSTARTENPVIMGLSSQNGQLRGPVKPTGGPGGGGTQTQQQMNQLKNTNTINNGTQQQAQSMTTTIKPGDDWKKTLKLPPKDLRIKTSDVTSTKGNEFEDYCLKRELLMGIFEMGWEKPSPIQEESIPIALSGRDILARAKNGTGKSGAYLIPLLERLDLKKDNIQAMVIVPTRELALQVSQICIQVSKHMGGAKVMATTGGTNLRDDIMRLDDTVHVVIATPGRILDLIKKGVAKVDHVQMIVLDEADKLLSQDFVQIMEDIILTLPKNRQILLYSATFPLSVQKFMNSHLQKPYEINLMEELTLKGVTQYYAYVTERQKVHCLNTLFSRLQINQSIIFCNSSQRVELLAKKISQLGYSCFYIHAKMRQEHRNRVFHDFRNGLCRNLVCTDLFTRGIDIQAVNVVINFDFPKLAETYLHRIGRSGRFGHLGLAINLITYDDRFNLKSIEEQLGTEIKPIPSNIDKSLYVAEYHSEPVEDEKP
LIM domain kinase 1 (Homo sapiens), sequence (P53667 whole entry, looked up, the tested form may be a part): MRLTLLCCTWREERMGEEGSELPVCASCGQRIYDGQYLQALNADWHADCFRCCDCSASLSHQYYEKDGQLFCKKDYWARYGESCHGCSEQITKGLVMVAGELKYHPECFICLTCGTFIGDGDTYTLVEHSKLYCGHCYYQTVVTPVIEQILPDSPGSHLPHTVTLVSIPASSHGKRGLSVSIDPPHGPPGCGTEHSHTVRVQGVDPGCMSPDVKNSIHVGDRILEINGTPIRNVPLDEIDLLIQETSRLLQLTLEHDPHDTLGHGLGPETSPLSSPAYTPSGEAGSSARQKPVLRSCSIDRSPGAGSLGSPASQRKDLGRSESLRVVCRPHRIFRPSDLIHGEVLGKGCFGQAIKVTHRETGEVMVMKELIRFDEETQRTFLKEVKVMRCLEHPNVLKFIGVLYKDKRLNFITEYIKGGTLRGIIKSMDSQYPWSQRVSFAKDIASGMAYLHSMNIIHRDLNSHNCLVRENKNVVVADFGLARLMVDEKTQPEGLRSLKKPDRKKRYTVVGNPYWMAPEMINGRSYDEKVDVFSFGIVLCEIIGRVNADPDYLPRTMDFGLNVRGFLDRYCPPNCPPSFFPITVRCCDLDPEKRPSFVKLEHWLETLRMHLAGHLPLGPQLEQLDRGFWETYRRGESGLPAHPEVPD
F-actin-capping protein subunit beta (Homo sapiens), sequence (P47756 whole entry): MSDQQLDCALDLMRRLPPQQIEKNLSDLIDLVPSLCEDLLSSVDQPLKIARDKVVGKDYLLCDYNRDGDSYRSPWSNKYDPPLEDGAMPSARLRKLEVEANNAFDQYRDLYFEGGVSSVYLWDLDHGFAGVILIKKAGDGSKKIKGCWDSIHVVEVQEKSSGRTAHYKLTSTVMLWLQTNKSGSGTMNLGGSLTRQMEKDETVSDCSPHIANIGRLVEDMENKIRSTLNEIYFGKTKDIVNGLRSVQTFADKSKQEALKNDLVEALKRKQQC
Signal recognition particle receptor subunit beta (Homo sapiens), sequence (Q9Y5M8 whole entry): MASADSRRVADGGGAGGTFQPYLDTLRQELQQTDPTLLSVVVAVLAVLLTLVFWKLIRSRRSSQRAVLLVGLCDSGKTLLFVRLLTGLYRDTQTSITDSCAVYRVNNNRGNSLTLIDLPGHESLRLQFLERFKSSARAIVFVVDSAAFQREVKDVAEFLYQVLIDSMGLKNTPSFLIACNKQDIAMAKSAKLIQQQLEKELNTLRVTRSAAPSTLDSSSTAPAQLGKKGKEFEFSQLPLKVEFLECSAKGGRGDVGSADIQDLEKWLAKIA

Structure (SMILES)	IC50 (BaF3)	Activity [1]	Activity [2]	Activity [3]	Activity [4]	Activity [5]	Activity [6]	Activity [7]	Activity [8]	Activity [9]	Activity (Plastin-2 (Homo sapiens))	Activity [10]	Activity [11]	Activity [12]	Activity [13]	Activity [14]	Activity [15]	Activity [16]	Activity [17]
COc1cc(O)c2c(c1)/C=C/C[C@H](O)[C@H](O)C(=O)/C=C\C[C@H](C)OC2=O	4 nM																		
C=CC(=O)Nc1ccccc1Nc1nc(Nc2ccc(N3CCN(CCOCCOCCOCCNC(=O)CCCC[C@@H]4SC[C@@H]5NC(=O)N[C@@H]54)CC3)cc2)ncc1Cl		Active	Active	Active	Active	Active	Active	Active	Active	Active	Active	Active	Active	Active	Active	Active	Active	Active	Active
